The values that follow come from ChEMBL document CHEMBL4477191, “Haliclonadiamine Derivatives and 6-epi-Monanchorin from the Marine Sponge Halichondria panicea Collected at Iriomote Island” (J Nat Prod, 2016).

Molecules are shown by their SMILES. Where a name gives a salt, the structure may show the parent alone. Activity calls are given as the source filed them. The rule behind the calls is not given here.

In experiment [1] the test system is Mycolicibacterium smegmatis. In words: Antimycobacterial activity against Mycobacterium smegmatis NBRC 3207 at 10 ug/disc after 2 days by paper disc method. The format is functional. Particulars: NBRC 3207, 48 h, read-out: IZ. In a few lines:
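Paper disc diffusion. Strain kept in 20% glycerol at −80 °C, then grown 2 days at 37 °C in Middlebrook 7H9 broth with 0.05% polysorbate 80, 0.5% glycerol and 10% OADC. Adjusted to 1.0 × 10^6 CFU/mL and spread on the same medium with 1.5% agar. Sample in CH3OH dried onto 6 mm discs. Plates incubated 37 °C, 2 days. Inhibition zone read in mm. Streptomycin sulfate (5 μg/disc) positive control; CH3OH negative control.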

Another experiment relates to Huh-7. The experiment can be described thus: Cytotoxicity against human HuH7 cells assessed as reduction in cell viability after 72 hrs by WST-1 assay. Type of experiment: functional, cell-based. Particulars: Huh-7, 72 h. In short, it runs like this:
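Cells seeded at 1 × 10^4 per well, cultured overnight, then exposed to compound for 72 h. WST-1 (0.5 mM) with 1-PMS (0.02 mM) in medium added for 60 min at 37 °C. Absorbance read at 438 nm, reference 620 nm. Viability expressed as percent of 0.1% EtOH-treated controls. IC50 reported.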

In experiment [2] the test system is Mycolicibacterium smegmatis. In words: Antimycobacterial activity against Mycobacterium smegmatis NBRC 3207 at 10 to 20 ug/disc after 2 days by paper disc method. Type of experiment: functional, organism-based. In short, it runs like this:
(§1)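 Strain stored in 20% glycerol at −80 °C. Grown in Middlebrook 7H9 broth with 0.05% polysorbate 80, 0.5% glycerol and 10% OADC at 37 °C for 2 days, then adjusted to 1.0 × 10^6 CFU/mL and spread on the same medium with 1.5% agar. Samples in CH3OH dried onto 6 mm filter discs, incubated 37 °C for 2 days. Read-out is inhibition zone (mm). Streptomycin sulfate 5 μg/disc as positive control, CH3OH as negative control.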

For experiment [3], the system named is Mycolicibacterium smegmatis. The experiment can be described thus: Antimycobacterial activity against Mycobacterium smegmatis NBRC 3207 at 5 ug/disc after 2 days by paper disc method. The format is functional. The conditions noted are these: NBRC 3207, 48 h, read-out: IZ. In short, it runs like this: as §1

On to `C1=C\[C@H]2[C@@H]3CCCC[C@H]3C[C@@H]2NCCCN[C@@H]2C[C@@H]3CCCC[C@H]3[C@@H]2/C=C/1`, for which the zone of inhibition at 10 µg/disc in experiment [1] amounted to 12 mm. Further, the IC50 in the experiment with Huh-7 is above 10 µM.
In the case of `N[C@@H]1C[C@@H]2CCCC[C@H]2[C@@H]1/C=C\C=C\[C@H]1[C@@H]2CCCC[C@H]2C[C@@H]1N`, the zone of inhibition at 10 µg/disc in experiment [1] turned out to be 7 mm. Besides, the IC50 in the experiment with Huh-7 was determined as 7.8 µM.
For `C1=C/[C@H]2[C@@H]3CCCC[C@H]3C[C@H]2NCCCN[C@@H]2C[C@@H]3CCCC[C@H]3[C@@H]2/C=C/1` the same measures were 12 mm and 3.9 µM.
As for `C1=C\[C@H]2[C@@H]3CCCC[C@H]3C[C@H]2NCCCN[C@H]2C[C@@H]3CCCC[C@H]3[C@@H]2/C=C/1`, the zone of inhibition at 10 µg/disc in experiment [1] is 7 mm. Besides, the IC50 in the experiment with Huh-7 stood at 6.7 µM.
Regarding `COc1cccc2c1C(=O)c1c(O)c3c(c(O)c1C2=O)C[C@@](O)(C(=O)CO)C[C@@H]3O[C@H]1C[C@H](N)[C@H](O)[C@H](C)O1` [DOXORUBICIN], the 50% inhibitory concentration (IC50) in the experiment with Huh-7 was determined as 0.4 µM.
On to `N[C@@H]1C[C@@H]2CCCC[C@H]2[C@@H]1/C=C/C=C\[C@H]1[C@@H]2CCCC[C@H]2C[C@@H]1N`, for which, in experiment [1], the zone of inhibition at 10 µg/disc came out at 8 mm. For the same compound, the IC50 with Huh-7 is 7.2 µM.
Turning to `C1=C/[C@H]2[C@@H]3CCCC[C@H]3C[C@@H]2NCCCN[C@@H]2C[C@@H]3CCCC[C@H]3[C@@H]2/C=C/1` [HALICLONADIAMINE], the zone of inhibition at 10 µg/disc in experiment [1] was determined as 16 mm. Further, the half-maximal inhibitory concentration (IC50) with Huh-7 was 3.6 µM.
Take `CCCCC[C@@H]1O[C@@H]2CC[C@H]1NC(=N)N2`: the inhibition entry in experiment [2] is “inactive”. For the same compound, the IC50 in the experiment on Huh-7 is above 10 µM.
For `CCCCC[C@H]1O[C@@H]2CC[C@H]1NC(=N)N2` the same measures were “inactive” and above 10 µM.
In the case of `CN[C@@H]1[C@H](O[C@H]2[C@H](O[C@H]3[C@H](O)[C@@H](O)[C@H](N=C(N)N)[C@@H](O)[C@@H]3N=C(N)N)O[C@@H](C)[C@]2(O)C=O)O[C@@H](CO)[C@H](O)[C@H]1O` [STREPTOMYCIN SULFATE], in experiment [3], the zone of inhibition at 5 µg/disc was determined as 30 mm.
